Assay results published in ChEMBL document CHEMBL4371092, “3,4- seco-Norclerodane Diterpenoids from the Roots of Polyalthia laui” (J Nat Prod, 2019).

How the values were obtained:
[1] = tested on: Human immunodeficiency virus 1; test: Antiviral activity against HIV1 3B infected in human MT4 cells assessed as reduction in virus-induced cytopathic effect by measuring number of syncytia after 3 days by inverted microscopic method; format: functional, organism-based; details: Human immunodeficiency virus 1, 3B, MT4, 72 h
How it was run: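 Anti-HIV-1 activity was scored as inhibition of viral cytopathic effect, and EC50 was taken as the 50% effective concentration. AZT (3′-azido-3′-deoxythymidine) was run as the positive control.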

[2] = Therapeutic index, ratio of CC50 for human C8166 cells to EC50 for HIV1 3B infected in human MT4 cells; format: toxicity, cell-based; details: read-out: Ratio CC50/EC50
How it was run: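 TI was computed as CC50/EC50. CC50 came from an MTT cytotoxicity assay on C8166 cells, and EC50 from inhibition of HIV-1 cytopathic effect, with AZT as the positive control.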

[3] = Cytotoxicity against human C8166 cells after 72 hrs by MTT assay; format: cell-based
How it was run: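 C8166 cells were tested for cytotoxicity by MTT assay, with CC50 defined as the 50% cytotoxic concentration.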

[4] = tested on: HeLa; test: Cytotoxicity against human HeLa cells after 72 hrs by MTT assay; format: cell-based
How it was run: (§1)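 Human tumour lines MCF7 (breast), HeLa (cervical carcinoma) and A549 (lung adenocarcinoma) were tested by MTT assay for cytotoxicity, with doxorubicin as the positive control.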

[5] = tested on: MCF7; test: Cytotoxicity against human MCF7 cells after 72 hrs by MTT assay; format: cell-based; details: MCF7, 72 h; how it was run: as §1
[6] = tested on: A549; test: Cytotoxicity against human A549 cells after 72 hrs by MTT assay; format: cell-based; details: A549, 72 h; how it was run: as §1

Cc1cn([C@H]2C[C@H](N=[N+]=[N-])[C@@H](CO)O2)c(=O)[nH]c1=O [ZIDOVUDINE]
EC50 [1]: 0.02 µM
selectivity ratio [2]: 338000
CC50 at 72 h [3]: 5230 µM

C[C@@H]1CC[C@@]2(C)C(C(=O)O)=CCC[C@@H]2[C@@]1(C)CC/C(=C\C(=O)O)C(=O)O
EC50 [1]: 19.8 µM
selectivity ratio [2]: > 16.4
IC50 [4]: > 10 µM
IC50 [5]: > 10 µM
IC50 [6]: > 10 µM
CC50 at 72 h [3]: > 200 µM

CC(=O)[C@]1(C)CC[C@@H](C)[C@](C)(CC/C(C)=C/C(=O)O)[C@H]1CC(=O)O
EC50 [1]: 12.2 µM
selectivity ratio [2]: > 16.4
IC50 [4]: > 10 µM
IC50 [5]: > 10 µM
IC50 [6]: > 10 µM
CC50 at 72 h [3]: > 200 µM

CC1=CC(=O)C[C@@H]2[C@@](C)(CC/C(=C\C(=O)O)C(=O)O)[C@H](C)CC[C@@]12C
EC50 [1]: 35.2 µM
selectivity ratio [2]: > 5.7
IC50 [4]: > 10 µM
IC50 [5]: > 10 µM
IC50 [6]: > 10 µM
CC50 at 72 h [3]: > 200 µM

C/C(=C\C(=O)O)CC[C@@]1(C)[C@H](C)CC[C@]2(C)[C@@H]1CC[C@@H](O)[C@]2(C)O
EC50 [1]: 27.4 µM
selectivity ratio [2]: > 7.3
IC50 [4]: > 10 µM
IC50 [5]: > 10 µM
IC50 [6]: > 10 µM
CC50 at 72 h [3]: > 200 µM

CC1=C(C(=O)O)C[C@@H]2[C@@](C)(CC/C(=C/C(=O)O)CO)[C@H](C)CC[C@@]12C
EC50 [1]: 23.1 µM
selectivity ratio [2]: > 8.5
IC50 [4]: > 10 µM
IC50 [5]: > 10 µM
IC50 [6]: > 10 µM
CC50 at 72 h [3]: > 200 µM

CO[C@@H]1OC(=O)C=C1CC[C@@]1(C)[C@H](C)CC[C@@]2(C)C(C)=C(C=O)C[C@H]12
EC50 [1]: 16.8 µM
selectivity ratio [2]: > 11.9
IC50 [4]: > 10 µM
IC50 [5]: > 10 µM
IC50 [6]: > 10 µM
CC50 at 72 h [3]: > 200 µM
